The results in this text go back to PubChem BioAssay AID540347 (Broad Institute, 2011).

Molecules are shown by their SMILES. The source made the active and inactive calls.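 How the source made its calls: active means viability loss with fitted half-maximal concentration at most ten times the top valid dose; inconclusive means flat fit with 30 to 70% inhibition, or poor fit; inactive means the rest, including rising signal.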

The test system of assay [1] is SK-MEL-5 viability, CellTiter-Glo ATP luminescence, 24 h. Briefly: ATP-based growth inhibition in SK-MEL-5 cells – cell-based, CellTiter-Glo luminescence, dry powder samples, orthogonal assay for MITF inhibitor project, dose response (AID 540347). In a few lines:
(§1)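 Schedule: 24 h compound exposure, 37 °C. Assay system: SK-MEL-5 melanoma cells, parent of primary-assay reporter line. Buffer or medium: phenol red-free medium. Read-out: cell viability. Measured by: ATP luminescence, CellTiter-Glo.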
In general terms: Cellular ATP, detected with luciferase, serves as a proxy for viable cell number.

Assay in assay [2]: as above
The conditions noted are these: SK-MEL-5 viability, CellTiter-Glo ATP luminescence, 24 h; at 35 µM (top of the series). In a few lines: as §1

On to `CN(C)CCCNC(=O)/C(=C\c1ccc(-c2ccc(Br)cc2)o1)NC(=O)c1ccccc1`, for which, in assay [1], the IC50 is 32 µM.

For the molecule `Cc1ccc(C(C)C)c(OCc2nn(CC(=O)c3ccc(Cl)cc3)c3[n+]2CCCCC3)c1`, the activity change, negative = inhibition in assay [2] is -4.44% (inactive).

Regarding `CC1CCN(CC(CS(=O)(=O)c2ccc([N+](=O)[O-])cc2)N2CCC(C)CC2)CC1` (stereo not given), in assay [2], the activity change, negative = inhibition is 3.72% (inactive).

As for `Cc1oc(-c2ccc(Cl)cc2)nc1CN1CCC(C(=O)NCCCN2CCCC(C)C2)CC1` (stereo not given), the activity change, negative = inhibition in assay [2] was -12.1% (inactive).

As for `CCN1c2ccccc2NC2N=C(OC)C(c3ccccc3)C21` (stereo not given), the IC50 in assay [1] is 4.78 µM.

As to `COc1cc(/C=N/NC(N)=O)c(Br)cc1OCC(=O)Nc1ccccc1C`, the activity change, negative = inhibition in assay [2] is -15.2% (inactive).

`COc1ccc(S(=O)(=O)N(C(C)=O)c2ccc(OC(C)=O)c3ccccc23)cc1[N+](=O)[O-]`: the 50% inhibitory concentration (IC50) in assay [1] is 6.58 µM.

On to `O=C(Nc1ccc(-c2nc3ncccc3o2)cc1)c1ccc([N+](=O)[O-])o1`, for which the activity change, negative = inhibition in assay [2] was 6.95% (inactive).

On to `Cc1ccc(C(O)(c2ccc(C)c(C)c2)C2CN3CCC2CC3)cc1C` (stereo not given), for which, in assay [2], the activity change, negative = inhibition is -2.1% (inactive).

Consider `CCN1CCCC1CNC(=O)c1ccc2c(c1)NC(=O)/C(=C\c1ccc(C)cc1)S2` (stereo not given), for which, in assay [1], the IC50 is 29.1 µM.

Turning to `CC(C)C(CCNC1CCN(C)CC1)c1ccc(Cl)cc1` (stereo not given), the IC50 in assay [1] was 36.5 µM.

Consider `O=c1c(Cl)c2oc3ccccc3nc-2c2ccccc12`, for which, in assay [1], the IC50 is 24.7 µM.

As to `N=c1n(CCN2CCCC2)c2ccccc2n1CC(O)c1ccc(Cl)c(Cl)c1` (stereo not given), in assay [1], the half-inhibitory concentration (IC50) is 30.5 µM.

As to `Cc1[nH]c2ccccc2c1C(=O)CCl`, the IC50 in assay [1] was 27.7 µM.

`C=CCNC1=C(Cl)C(=O)c2ccccc2C1=O`: the IC50 in assay [1] was 14.3 µM.

Regarding `CC1CCCCC1NC(=O)/C(C#N)=C/C=C/c1ccccc1[N+](=O)[O-]` (stereo not given), the activity change, negative = inhibition in assay [2] was 9.93% (inactive).

Regarding `CC1=NNC(=O)/C1=C\c1cn(-c2ccccc2)nc1-c1ccc(F)cc1`, the IC50 in assay [1] is 25.4 µM.

Take `Cc1cc(C(C)(C)C)cc(C)c1Cn1c2[n+](c3ccc(C(F)(F)F)cc31)CCCCC2`: in assay [1], the IC50 is 27.1 µM.

With `CC1(C)CC(NC(=O)c2ccc(Cl)c(S(=O)(=O)N(Cc3ccccc3)c3ccccc3)c2)CC(C)(C)N1`, the IC50 in assay [1] was 29.2 µM.

`CCN(CC)CCNC(=O)c1c(C)n(-c2ccccc2)c2cc(Br)c(OC)cc12`: the activity change, negative = inhibition in assay [2] is -13.7% (inactive).

As to `COc1cc2c(cc1OC)C(c1ccccc1)N(C(=O)CCl)CC2` (stereo not given), the half-inhibitory concentration (IC50) in assay [1] is 28.4 µM.

In the case of `Cc1ccc(C(=O)N/N=C/c2ccc([N+](=O)[O-])s2)cc1`, the activity change, negative = inhibition in assay [2] was -12.1% (inactive).

`Cc1nc2ccccc2n1/N=C/c1ccc([N+](=O)[O-])s1`: the IC50 in assay [1] is 9.51 µM.

`O=C(COc1ccccc1)N/N=C/c1ccc([N+](=O)[O-])o1`: in assay [1], the IC50 is 35.5 µM.

As to `CCN1CCN(C2=C(NS(=O)(=O)c3ccc(Br)cc3)C(=O)c3ccccc3C2=O)CC1`, the IC50 in assay [1] was 33.5 µM.

The IC50 is the concentration that inhibits the measured activity by half.
